These results are taken from ChEMBL document CHEMBL4673386, “The Bicyclic Form of galacto-Noeurostegine Is a Potent Inhibitor of β-Galactocerebrosidase” (ACS Med Chem Lett, 2021).

Some results are limits rather than exact numbers.

The term Ki denotes a dissociation constant, usually derived from enzyme kinetics or from competition with a known ligand. Usually ΔTm stands for the shift of the melting midpoint relative to a reference.

Experiment [1] has as its target T1, Galactocerebrosidase (Mus musculus, UniProt P54818).
T1 sequence (P54818 whole entry): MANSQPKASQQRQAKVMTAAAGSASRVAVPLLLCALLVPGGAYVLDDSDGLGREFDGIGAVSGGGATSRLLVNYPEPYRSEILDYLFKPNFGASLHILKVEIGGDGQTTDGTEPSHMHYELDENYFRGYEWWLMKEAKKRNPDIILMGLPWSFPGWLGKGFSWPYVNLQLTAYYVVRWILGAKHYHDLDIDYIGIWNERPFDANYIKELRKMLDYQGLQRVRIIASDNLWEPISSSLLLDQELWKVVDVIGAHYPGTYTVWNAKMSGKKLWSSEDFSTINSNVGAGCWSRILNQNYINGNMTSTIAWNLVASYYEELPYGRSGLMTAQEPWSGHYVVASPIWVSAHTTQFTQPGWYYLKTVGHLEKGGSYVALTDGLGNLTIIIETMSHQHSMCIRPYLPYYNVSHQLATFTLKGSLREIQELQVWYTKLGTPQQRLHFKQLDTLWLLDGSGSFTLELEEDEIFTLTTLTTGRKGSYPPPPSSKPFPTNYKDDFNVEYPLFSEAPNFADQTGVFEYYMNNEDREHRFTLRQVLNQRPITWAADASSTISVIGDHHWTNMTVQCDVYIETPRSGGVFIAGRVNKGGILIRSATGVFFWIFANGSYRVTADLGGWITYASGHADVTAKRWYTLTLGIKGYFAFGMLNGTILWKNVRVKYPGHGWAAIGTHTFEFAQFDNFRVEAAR
Kind of experiment: Inhibition of mouse N-terminal His6-tagged GALC expressed in HEK293T cells using p-nitrophenyl-beta-D-galactopyranoside as substrate.

The nature of experiment [2]: Inhibition of Aspergillus oryzae beta-galactosidase using […] as substrate preincubated for 30 mins followed by substrate addition by UV-vis spectrophotometry analysis.
Experiment [3] is described as follows: Inhibition of green coffee beans beta-galactosidase using […] as substrate preincubated for 30 mins followed by substrate addition by UV-vis spectrophotometry analysis. Details: species or system Coffea arabica.
Experiment [4] is described as follows: Inhibition of Escherichia coli beta-galactosidase using […] as substrate preincubated for 30 mins followed by substrate addition by UV-vis spectrophotometry analysis.
Experiment [5] has as its target T2, Galactocerebrosidase (Mus musculus) (UniProt P54818).
T2 sequence (whole entry): T1 sequence (P54818 whole entry)
The experiment is described as follows: Stabilization of mouse N-terminal His6-tagged GALC expressed in HEK293T cells assessed as melting temperature at 0.5 mM at pH 6.6 by differential scanning fluorimetry (reference value: 59.6 degreeC). The format is cell-based. The gist of the method: (§1)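 GALC thermal melt curves recorded with and without ligand at 0.5 mM, at pH values from 4.6 to 7.4. Tm is read from each curve, and ΔTm is taken against GALC alone at the same pH. Runs were done in triplicate.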
A general note: DSF heats the sample and reads unfolding from a dye or from intrinsic fluorescence.

In experiment [6] the target is T2, Galactocerebrosidase (Mus musculus). Kind of experiment: Stabilization of mouse N-terminal His6-tagged GALC expressed in HEK293T cells assessed as melting temperature at 0.5 mM at pH 7.4 by differential scanning fluorimetry (reference value: 53.4 degreeC). The format is cell-based. The procedure, abridged:
as §1

For experiment [7] the target is unchanged. The experiment is described as follows: Stabilization of mouse N-terminal His6-tagged GALC expressed in HEK293T cells assessed as change in melting temperature at pH 4.6 by differential scanning fluorimetry. It is filed as cell-based. The procedure, abridged: as §1
Experiment [8] shares this target. Kind of experiment: Stabilization of mouse N-terminal His6-tagged GALC expressed in HEK293T cells assessed as melting temperature at 0.5 mM at pH 4.6 by differential scanning fluorimetry (reference value: 62.2 degreeC). It is filed as cell-based. The procedure, abridged:
as §1

Experiment [9] shares this target. Kind of experiment: Stabilization of mouse N-terminal His6-tagged GALC expressed in HEK293T cells assessed as change in melting temperature at pH 5.6 by differential scanning fluorimetry. It is filed as cell-based. The gist of the method:
as §1

The target is the same in experiment [10]. Kind of experiment: Stabilization of mouse N-terminal His6-tagged GALC expressed in HEK293T cells assessed as change in melting temperature at pH 6.6 by differential scanning fluorimetry. It is filed as cell-based. The procedure, abridged:
as §1

Experiment [11] has the same target. Kind of experiment: Stabilization of mouse N-terminal His6-tagged GALC expressed in HEK293T cells assessed as change in melting temperature at pH 7.4 by differential scanning fluorimetry. It is filed as cell-based. The procedure, abridged:
as §1

Experiment [12] has the same target. Kind of experiment: Stabilization of mouse N-terminal His6-tagged GALC expressed in HEK293T cells assessed as melting temperature at 0.5 mM at pH 5.6 by differential scanning fluorimetry (reference value: 62.8 degreeC). It is filed as cell-based. The gist of the method:
as §1

Consider `OC[C@@H]1[C@H](O)[C@H](O)[C@@H]2CC[C@H]1N2`, for which the inhibition constant Ki in experiment [1] is 2300 µM; in experiment [2], 0.13 µM; in experiment [3], above 1000 µM; in experiment [4] it was above 1000 µM.

As for `OC[C@@H]1[C@H](O)[C@H](O)[C@]2(O)CC[C@H]1N2`, the Tm in [5] was 65 °C; in experiment [6], 54.8 °C; in [8], 68 °C; in [12], 68 °C. The thermal shift (ΔTm) in experiment [7] was 5.8 °C; in [9], 5.2 °C; in experiment [10], 5.4 °C; in experiment [11] it was 1.4 °C. The Ki in experiment [1] is 7 µM; in experiment [2], 0.031 µM; in experiment [3] it was above 1000 µM; in [4], above 1000 µM.
